Measured values pooled from the literature.
Lines come from different studies, so protocols differ.
Target: Calcium/calmodulin-dependent protein kinase type II subunit gamma (CAMK2G, Homo sapiens, UniProt Q13555)

SMILES | read-out | method | concentration | remaining binding
CC1CCCN1c1nccc(-c2cnn3ncccc23)n1 (stereo not drawn) | binding | – | 1 µM | 100%
C[C@@H](c1ccc(-n2cnc3c(N)ncnc32)cc1)N1CCc2nn(C)c(Cc3ccccc3)c2C1=O | binding | competition with immobilised ligand | 0.1 µM | 94%
O=C(c1ccc(Nc2ncc(Cl)c(-c3ccc(Cl)s3)n2)cc1)N1CCC(N2CCCC2)CC1 | binding | competition with immobilised ligand | 1 µM | 80%
O=C(N1CCS(=O)(=O)CC1)N1C[C@H](c2ccc(OC(F)(F)F)cc2)C[C@H](c2nc(C3CC3)no2)C1 | cell-free assay | competition with immobilised ligand | 1 µM | 100%
COc1cnc(Nc2cccc(S(N)(=O)=O)c2)nc1N1CCN(c2ccccc2)CC1 | binding | competition with immobilised ligand | 1 µM | 94%
O=C(c1ccc(Nc2ncc(Cl)c(-c3cc4ccccc4s3)n2)cc1)N1CCC(N2CCCC2)CC1 | binding | competition with immobilised ligand | 1 µM | 82%
CCN1CCN(Cc2ccc(C(=O)Nc3ccc(C)c(Oc4ccc5c(c4)CC(=O)N5)c3)cc2C(F)(F)F)CC1 | binding | competition with immobilised ligand | 1 µM | 97%
CN(C)c1nccc(-c2cnn3ncccc23)n1 | binding | – | 1 µM | 100%
C[C@@H]1CN(c2cc(-c3n[nH]c4ccc(OC5(C)CC5)cc34)ncn2)C[C@H](C)O1 | cell-free assay | competition with immobilised ligand | 0.1 µM | 100%
CN(CCCC(F)(F)F)c1nccc(-c2cnn3ncccc23)n1 | binding | – | 1 µM | 100%
O=C(NCC1CCOCC1)c1n[nH]cc1NC(=O)c1c(F)cccc1F | binding | competition with immobilised ligand | 1 µM | 88%
CN(C)C(=O)Cn1cc(-c2nc([C@@](C)(c3ccc(-c4cnc(N)nc4)cc3)C3CC3)no2)cn1 | cell-free assay | competition with immobilised ligand | 1 µM | 100%
CN(C)c1nccc(-c2cnc3ncccn23)n1 | binding | – | 1 µM | 100%
O=C(NCCCN1CCOCC1)c1ccc(Nc2ncc(Cl)c(-c3ccc(Cl)s3)n2)cc1 | binding | competition with immobilised ligand | 1 µM | 77%
CCCOc1ccc([C@H]2[C@H](C(=O)O)[C@@H](c3ccc4c(c3)OCO4)CN2CC(=O)Nc2c(CC)cccc2CC)cc1 | cell-free assay | competition with immobilised ligand | 1 µM | 95%
c1cncc(-c2cccc(Nc3nccc(NC4CCCCC4)n3)c2)c1 | binding | competition with immobilised ligand | 10 µM | 80%
FC(F)(F)Oc1cccc(-c2cnc3ccc(-c4ccncc4)nn23)c1 | cell-free assay | competition with immobilised ligand | 5 µM | 39%
COc1cc(-c2cn(C3CCc4ccccc4N(CC(F)(F)F)C3=O)nn2)ccc1-n1ccc(C)n1 (stereo not drawn) | cell-free assay | competition with immobilised ligand | 1 µM | 100%
Cc1cnn2ncc(-c3ccnc(N(C)C)n3)c2c1 | binding | – | 1 µM | 64%
FC(F)(F)c1ccc2c(c1)nc(-c1cccnc1)n2C1CC1 | cell-free assay | competition with immobilised ligand | 1 µM | 100%
CNC(=O)[C@@H]1CC[C@@H](n2c(-c3ccc4cnccc4c3)nc3ccc(C(=O)NCc4cccc(C(N)=O)c4)cc32)C1 | binding | competition with immobilised ligand | 1 µM | 100%
